Results from ChEMBL document CHEMBL3860049, “Virtual Screening and X-ray Crystallography Identify Non-Substrate Analog Inhibitors of Flavin-Dependent Thymidylate Synthase” (J Med Chem, 2016).

Each molecule was assayed on Mycobacterium tuberculosis (assay: Inhibition of Mycobacterium tuberculosis ThyX at 100 uM preincubated with enzyme followed by [5-3H]dUMP substrate addition measured after 30 mins in presence of 5,10-methylenetetrahydrofolate,NADPH and FAD by liquid scintillation counting).
Method in brief: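 Recombinant Mtb ThyX (purified per an earlier protocol) tested at 100 µM per compound. Tritium release assay: formation of tritiated water from loss of 3H at the 5-carbon of the dUMP pyrimidine ring, with dUMP as competing substrate. Read-out is percent inhibition. 5-FdUMP served as reference compound.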

First: CCCC(=O)C1C(=O)NC(=O)NC1=O
Second: CC[C@H](Sc1n[nH]c(=O)[nH]c1=O)C(=O)O
The inhibition of the first is higher: 11% for the first, 5.7% for the second.

Compared with `O=c1[nH][nH]c(=O)c2nccnc12`, `O=c1[nH][nH]c(=O)c2[nH]cnc12` is higher in inhibition: 5.3% for the first, 7.1% for the second.

Compared with `O=c1[nH][nH]c(=O)c2nc3ccccc3nc12`, `O=c1[nH]nc(-c2ccccc2)c2nc[nH]c12` is higher in inhibition: 10% for the first, 15% for the second.

Going from `O=c1[nH]nc(Cl)c2nc[nH]c12` to `CSc1n[nH]c(=O)c2[nH]cnc12`, the inhibition falls from 29% to 10%.

Compared with `O=c1[nH]c(=O)n([C@H]2C[C@H](O)[C@@H](COP(=O)(O)O)O2)cc1F`, `C[C@@H](Sc1n[nH]c(=O)[nH]c1=O)C(=O)O` is lower in inhibition: 97.3% for the first, 6.1% for the second.

Compared with `COc1ccc2[nH]c3c(O)nncc3c2c1`, `Cc1nnc(Cl)c2ncn(C)c12` is higher in inhibition: 7% for the first, 14% for the second.
